The values below come from ChEMBL document CHEMBL2146419, “Effects of polyphenol compounds on influenza A virus replication and definition of their mechanism of action” (Bioorg Med Chem, 2012).

In data set [1] the test system is MDCK. Briefly: Cytotoxicity against dog MDCK cells assessed as modification of cell multiplication rate incubated for 24 hrs followed by compound wash out measured after 24 hrs by cell counting analysis. It counts as cell-based, Canis lupus familiaris. Summed up: (§1)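 Confluent MDCK monolayers plated at 2×10^5/ml were treated after 24 h with compound at 5–40 μg/ml and incubated a further 24 h. Assessed by microscopic examination of morphology, Trypan blue exclusion for viability, and cell counts for multiplication rate.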

In data set [2] the test system is MDCK. Kind of data set: Cytotoxicity against dog MDCK cells assessed as morphological alterations incubated for 24 hrs followed by compound wash out measured after 24 hrs by microscopic analysis. The format is cell-based, Canis lupus familiaris. The essentials: as §1
In data set [3] the test system is MDCK. Briefly: Cytotoxicity against dog MDCK cells assessed as loss of cell viability incubated for 24 hrs followed by compound wash out measured after 24 hrs by trypan blue exclusion assay. The format is cell-based, Canis lupus familiaris. Summed up:
as §1

Data set [4] has as its system MDCK. Briefly: Cytotoxicity against dog MDCK cells assessed as morphological alterations at 40 ug/mL incubated for 24 hrs followed by compound wash out measured after 24 hrs by microscopic analysis. It counts as cell-based, Canis lupus familiaris. Summed up: as §1
The subject of the next data set is Influenza A virus. Briefly: Antiviral activity against Influenza virus A/Puerto Rico/8/34 H1N1 infected in dog MDCK cells incubated at 1 hr post-infection measured after 24 hrs by hemagglutininating unit assay. The format is functional, organism-based. As to conditions: A/Puerto Rico/8/1934(H1N1). Summed up: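 MDCK cells infected with PR8; 1 h after adsorption they were washed, and compound (5–20 μg/ml) or DMSO was added and kept on throughout. Virus released into the supernatant was titrated by HAU assay 24 h p.i. Yield is a percentage of control infected cells given 0.02% DMSO. Means of four experiments, each in duplicate.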

As to `COc1ccc(C(=O)/C=C/c2ccc(F)cc2)c(O)c1`, the Activity result with MDCK [1], in the data set on MDCK [2] and in the data set with MDCK [3] was “Dose-dependent effect” in each case.

`Nc1cccc(C(=O)/C=C/c2ccc(O)c(O)c2)c1`: the Activity entry in the data set on MDCK [1], with MDCK [2] and with MDCK [3] was “Dose-dependent effect” in each case.

Take `O=C(/C=C/c1ccc(O)c(O)c1)c1ccc(O)cc1`: the Activity result with MDCK [1], in the data set with MDCK [2] and in the data set on MDCK [3] was “Dose-dependent effect” throughout.

In the case of `O=C(/C=C/c1ccc(Cl)cc1)c1ccccc1O`, the Activity entry in the data set with MDCK [1] was “Non-toxic”; with MDCK [4], “Toxic”; in the data set on Influenza A virus, “Dose-dependent effect”; in the data set with MDCK [2], “Non-toxic”; with MDCK [3], “Non-toxic”.

`O=C(/C=C/c1ccc(O)c(O)c1)c1ccccc1`: the Activity result with MDCK [1], in the data set on MDCK [2] and with MDCK [3] was “Dose-dependent effect” throughout.

`CCCN1C/C(=C\c2ccc(O)c(O)c2)C(=O)/C(=C/c2ccc(O)c(O)c2)C1`: the Activity result with MDCK [1], with MDCK [2] and in the data set on MDCK [3] was “Dose-dependent effect” throughout.

For the compound `O=C(/C=C/c1ccc(O)c(O)c1)c1ccc(O)cc1O` [BUTEIN], the Activity entry in the data set on MDCK [1], in the data set on MDCK [2] and with MDCK [3] was “Dose-dependent effect” in each case.

For `Cc1ccc(/C=C/C(=O)c2ccc(O)cc2O)cc1`, the Activity result in the data set with MDCK [1], in the data set on MDCK [2] and in the data set with MDCK [3] was “Dose-dependent effect” in each case.

For the compound `O=C(/C=C/c1ccc(O)c(O)c1)/C=C/c1ccc(O)c(O)c1`, the Activity entry with MDCK [1], with MDCK [2] and in the data set with MDCK [3] was “Dose-dependent effect” throughout.

Consider `COc1ccc(/C=C/C(=O)c2ccc(O)cc2O)cc1`, for which the Activity result in the data set on MDCK [1], in the data set on MDCK [2] and in the data set on MDCK [3] was “Dose-dependent effect” each time.

For the compound `CCOC(=O)C1C/C(=C\c2ccc(O)c(O)c2)C(=O)/C(=C/c2ccc(O)c(O)c2)C1` (stereo unspecified), the Activity entry with MDCK [1], in the data set with MDCK [2] and in the data set on MDCK [3] was “Dose-dependent effect” each time.

Regarding `O=C(/C=C/c1cc(O)cc(O)c1)c1ccc(O)cc1`, the Activity entry in the data set on MDCK [1], in the data set on MDCK [2] and with MDCK [3] was “Dose-dependent effect” in each case.

Turning to `O=C(/C=C/c1ccc(O)cc1)c1cc(O)cc(O)c1`, the Activity entry with MDCK [1] is “Non-toxic”; in the data set on MDCK [4] it was “Toxic”; in the data set on Influenza A virus, “Dose-dependent effect”; in the data set on MDCK [2], “Non-toxic”; with MDCK [3], “Non-toxic”.

In the case of `O=C1/C(=C/c2ccc(O)c(O)c2)CCC/C1=C\c1ccc(O)c(O)c1`, the Activity result with MDCK [1], in the data set with MDCK [2] and in the data set with MDCK [3] was “Dose-dependent effect” throughout.
